Experimental data pooled from the literature.
Each line is one published result; the experiments were not run side by side.
Cell line: OVCAR-3
Effect on: cell growth or viability

| SMILES | assay | conditions | measurement | result |
| --- | --- | --- | --- | --- |
| C[C@]12CC[C@@H]3c4ccc(O)cc4CC[C@H]3[C@@H]1CC[C@@H]2O | ATP luminescence | 72 h | EC50 | 27.6 µM |
| CC(C)c1cc(-c2n[nH]c(=O)n2-c2ccc3c(ccn3C)c2)c(O)cc1O | imaging | 24 h | IC50 | 0.279 µM |
| O=C1CCC2(Oc3cccc4cccc(c34)O2)c2c(O)ccc(O)c21 | resazurin | 72 h | IC50 | > 25 µM |
| COc1ccc(-c2ccc(-c3ccc(C(=N)N)nc3)s2)cc1 | SRB | – | GI50 | 1.82 µM |
| COc1cccc(Oc2ccccc2NC(=O)CNC(=O)c2cccc3ccccc23)c1 | SRB | 48 h | GI50 | 0.1 µM |
| Cc1ccc(C)c(COc2cc(NC(=O)c3ccc4c(c3)OCO4)ccc2N(C)S(C)(=O)=O)c1 | SRB | 48 h | GI50 | 0.0396 µM |
| C[C@H]1O[C@@H](n2cc(F)c(=O)[nH]c2=O)[C@H](O)[C@@H]1O | CCK-8 | 48 h | IC50 | > 50 µM |
| CC/C(=C(\c1ccccc1)c1ccc(OCCN(C)C)cc1)c1ccccc1 | ATP luminescence | 72 h | EC90 | 42.9 µM |
| COc1ccc(-c2ccc(-c3ccc(C(=N)N)nc3)s2)cc1Cl | SRB | – | GI50 | 1.83 µM |
| Cc1cc(C)n(C(=S)[S][Au][PH](CCCCCC[PH]([Au][S]C(=S)n2nc(C)cc2C)(c2ccccc2)c2ccccc2)(c2ccccc2)c2ccccc2)n1 | – | – | GI50 | 0.648 µM |
| COc1ccc(C(=O)/C=C/c2ccccc2Cl)cc1S(N)(=O)=O | SRB | 10 µM | inhibition | 9% |
| COc1cc(OC)c(/C=C/S(=O)(=O)Nc2ccc(OC)c(N)c2)c(OC)c1 | trypan blue | 96 h | IC50 | 0.004 µM |
| COc1ccc(C(=O)/C=C/c2cccnc2)cc1S(N)(=O)=O | SRB | 48 h | GI50 | 10.2 µM |
| CC(C)C(=O)Nc1ccc([N+](=O)[O-])c(C(F)(F)F)c1 | CCK-8 | 48 h | IC50 | 34.1 µM |
| CSc1ccc(/C=C2\C=C(CC(=O)NS(=O)(=O)C(F)(F)F)c3cc(F)ccc32)cc1 | WST-1 | 48 h | EC50 | ~160 µM |
| COc1ccc(C(=O)/C=C/c2cccc(Cl)c2Cl)cc1S(N)(=O)=O | SRB | 10 µM | inhibition | 156% |
